The EternaBench riboswitch data

System: MS2 coat protein
Assay: apparent Kd, MS2 coat protein; higher = weaker binding; RNA-MaP array; tryptophan 2.4 mM where present
Procedure, shortened: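 Designs were transcribed by stalled E. coli RNA polymerase on Illumina sequencing-chip clusters. They were titrated with SNAP-549-labelled MS2 coat protein from 0.7 or 1.5 nM, doubling to 3 µM, without and then with constant ligand. Buffer: 100 mM Tris-HCl pH 7.5, 80 mM KCl, 4 mM MgCl2, BSA, DTT, yeast tRNA, Tween-20. Green signal was normalised to red-channel RNA signal and control-cluster median Fmax. Apparent Kd is the median of filtered per-cluster binding-curve fits.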

[1] = designed as: ON switch for tryptophan, no ligand
[2] = ligand present: tryptophan, designed as: ON switch for tryptophan
[3] = designed as: OFF switch for tryptophan, no ligand
[4] = ligand present: tryptophan, designed as: OFF switch for tryptophan

| Sequence | apparent Kd [1] | apparent Kd [2] | apparent Kd [3] | apparent Kd [4] |
| --- | --- | --- | --- | --- |
| GGUUACUCUACGGCCGCCACUGUAAUGUAAAGAUACCUGUACAUGACAUGAGGAUCACCCAUGUACAGGACCGGGUAGUGUAACC | 237 nM | 48.1 nM | – | – |
| GUAUAUUGAAAACAAUAUACAGUGGGUGAACGAGGACCGGUACGGCCGCCACUCGGACAUGAGGAUCACCCAUGUCCAUGUGAAA | – | – | 17 nM | 35.2 nM |
| UAAUGCAGGUCGGCCGCCACUACACACAUGAGGAUCACCCAUGUAGUUACUGGGUGAAGUGGCAGUAGGACCGGGACCUGCAUAA | 419 nM | 516 nM | – | – |
| UACUUGCUGACGGCCGCCACUAGAACAUGAGGAUCACCCAUGUACCCGGUCCUACAUGGGAUGACUAGGACCGGGUCAGCAAGAU | – | – | 40.9 nM | 141 nM |
| UACUUGCUGACGGCCGCCACUAGAACAUGAGGAUCACCCAUGUAUCUAGUGGCAAUCCUCAUGACUAGGACCGGGUCAGCAAGAU | – | – | 9.71 nM | 9.56 nM |
| UAUAGUACCAGACAUGAGGAUCACCCAUGUCGAGGACCGGUACGGCCGCCACUCGGCAGUUUGCGUCCUCAGGUACUCCGGGUCA | – | – | 13.9 nM | 16.6 nM |
| UCAUAAGUACCGGUCCUCAGAUCCUCAUGACGAGGACCGGUACGGCCGCCACUCGAAACAUGAGGAUCACCCAUGUAAUAAUACU | – | – | 24.1 nM | 23.6 nM |
| UCAUAAGUACCGGUCCUCAGAUCCUCAUGACGAGGACCGGUACGGCCGCCACUCGAAACAUGAGGAUCACCCAUGUAAUAAUAUU | – | – | 21.3 nM | 19 nM |
| UCGGAGAAGUCGGCCGCCACUGAACUCUUGUUCUACAUGAGGAUCACCCAUGUUCCUUUGUUUAACAGGACCGGGACUUAUACGA | 224 nM | 96.3 nM | – | – |
| UCGUUUGAGGCGGCCGCCACUGGUCUCAUGGUCAACAUGAGGAUCACCCAUGUAUCUUUGCUAAGCAGGACCGGGCCUCGAGCGA | – | – | 66.7 nM | 36.8 nM |
| UGUGCAUGAGUUGUAAAAGCUCAUGGGCAUCGAGGACCGGUACGGCCGCCACUCGGCUGUACAUGAGGAUCACCCAUGUCAGGGU | 302 nM | 567 nM | – | – |
| UGUGGGCGCACGGCCGCCACUGUCUUCAUCUGUUUGUCUACAUGAGGAUCACCCAUGUUGGUUUACAGGACCGGGUGCAUCUAUG | 45.2 nM | 30.1 nM | – | – |
| UUAUAAGUACCGGUCCUCAGAUCCUCAUGACGAGGACCGGUACGGCCGCCACUCGAAACAUGAGGAUCACCCAUGUAAUAAUAUC | – | – | 23.8 nM | 24.7 nM |
